Screening data from PubChem.
An excerpt weighted towards active compounds, which were near 2.3% of everything screened.
STAT1 inh: inhibitors of IFN-gamma induced STAT1 signaling; NIH 3T3 STAT1-luciferase reporter, luminescence; inhibition, % at 5.5 µM; 200,000 compounds, 0.35% hits; AID 920;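 active = inhibition above a set limit, the mean inhibition across all tested compounds plus 3 SD, cut at about 34% in these data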;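 note: 0% = IFN-gamma with DMSO and 100% = IFN-gamma with 300 µM nifuroxazide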
C8 TRAIL sens: caspase-8 TRAIL sensitization | 360,000 compounds, 1% hits | inhibition (viability loss, TRAIL sensitization), % at 10 µM | NB7+C8 cells + TRAIL, ATPlite viability luminescence | AID 624354;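 active = compounds causing at least 50% loss of cell viability in the single-dose screen, relative to plate controls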
STAT3 act: activators of IL-6 induced STAT3 signaling | 190,000 compounds, 0.91% hits | activation (% of control), % at 5.6 µM | U3A cells, IL-6 STAT3-luciferase reporter, luminescence; 100% = signal with IL-6 EC80 alone;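 active = activation above the screen-wide mean of compound activation plus 3 SD, cut at about 130% in these data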;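 note: 0% = background luminescence of wells with medium and substrate only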
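Test system: human U3A cells carrying STAT3-luciferase construct; control set: IL-6-only wells as 100% reference; timing: compound pre-incubation 1 h before IL-6, then 6 h stimulation at 37 °C; also added: IL-6 stimulus at 33 ng/mL final; evaluation: % activation versus median of IL-6-stimulated wells; detection: reporter luminescence signal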
STAT3 blocker: inhibitors of IL-6 induced STAT3 signaling; U3A cells, IL-6 STAT3-luciferase reporter, luminescence; host cell line lacks STAT1; inhibition, % at 5.5 µM; 190,000 compounds, 0.89% hits; AID 862;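 active = inhibition above the mean inhibition across all screened compounds plus 3 SD, cut at about 44% in these data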;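 note: 0% = DMSO only wells and 100% = 100 µM nifuroxazide control wells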
HSP90 refold inh: inhibitors of HSP90 luciferase refolding in rabbit reticulocyte lysate. luciferase refolding luminescence, 3 h. inhibition, % at 5.6 µM. 290,000 compounds, 0.91% hits;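 active = inhibition above the screen-wide mean plus 3 SD, computed separately per campaign, cut at about 16% in these data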;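 note: 0% = DMSO wells and 100% = 60 µM geldanamycin wells; inhibitors lower the luminescence because luciferase stays unfolded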
PPC-1+TRAIL kill: PPC-1 cancer cell killing with TRAIL present; AID 1443; 220,000 compounds, 0.41% hits; cell killing (% activity), % at 4 µM or 5 µM; PPC-1 cells + TRAIL, ATPLite viability luminescence;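 active = cell killing above 50% in the first pass at 4 µM, then a duplicate retest at 5 µM averaging 50% or more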;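 note: plate controls were cells with TRAIL plus DMSO for no effect and medium-only wells lacking cells for full effect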
Numbers without * were called inactive; / = no result shown.

SMILES	STAT1 inh	C8 TRAIL sens	STAT3 act	STAT3 blocker	HSP90 refold inh	PPC-1+TRAIL kill
CCOc1cc(C(=S)N2CCCC2)ccc1OCc1ccccc1	/	-12.7	/	/	0.9	/
O=C(Oc1cccc(C(=S)N2CCOCC2)c1)c1ccc([N+](=O)[O-])cc1	/	-9.0	/	/	3.0	/
CCC(=O)N(CC)c1nc(-c2ccc(OC)cc2)cs1	-46.8	1.6	91.8	14.4	-1.8	15.8
O=C1/C(=C\c2ccc(O)c(O)c2)C(c2ccccc2)=NN1c1ccccc1	-6.6	0.7	98.8	2.8	5.5	-2.2
CCOc1cccc(/C=C/C(=O)O)c1	-0.1	-5.3	95.6	10.9	-2.2	-18.4
CN(C(=O)c1ccc(NC(=O)Cc2ccc(NC(=O)C3CCCN(S(=O)(=O)c4cccc([N+](=O)[O-])c4)C3)cc2)cc1)C1CCCC1 (stereo not given)	/	-10.1	/	/	/	/
Cc1[nH]n(-c2nc(-c3ccc(Cl)cc3)cs2)c(=O)c1N=Nc1ccc(O)cc1	18.6	80.5*	82.6	22.9	5.4	0.0
COc1ccc(F)cc1-c1cc(NC(C)=O)c2ncc(-c3cc(OC)c(OC)c(OC)c3)n2c1	/	18.5	/	/	/	/
CCCc1cc(=O)oc2c3c(c4c(c12)OC(C)(C)C=C4)OC(C)C(C)C3O (stereo not given)	/	78.3*	/	/	0.6	-18.0
CC(=O)N1c2c(cc(Br)cc2S(=O)(=O)NCc2ccc(C)cc2)CC1C (stereo not given)	/	-5.0	/	/	1.5	/
CC1=NNC(=O)/C1=C\c1cn(-c2ccccc2)nc1-c1ccc(Cl)cc1	-21.7	87.1*	55.2	61.3*	-2.1	1.7
CCOc1ccc(-c2nnc(SCc3nc4ccccc4[nH]3)n2N)cc1	10.5	0.3	99.7	3.8	-3.1	2.8
CCOC(=O)CCCCC(=O)c1[nH]c(=O)[nH]c1CSc1nnc2c3cc(Br)ccc3n(C)c2n1	-6.8	/	133.6*	-35.8	-1.5	26.4
NC1=NC[C@H](CC2CCCCC2)N1CCc1cc(C(F)(F)F)cc(C(F)(F)F)c1	/	60.1*	/	/	/	12.5
O=C(CSc1nnc(-c2ccc(Br)cc2)o1)Nc1cccc(C(=O)O)c1	/	62.9*	/	/	-0.1	/
CC(C)N(CC(=O)Nc1ccc(Cl)cc1C(F)(F)F)C(=O)CCl	45.6*	95.3*	49.0	64.8*	-0.6	23.6
CCN(C(=O)CSc1nc2ccc(O)cc2c(=O)n1-c1ccc(OC)c(OC)c1)C1CCS(=O)(=O)C1 (stereo not given)	/	-6.0	/	/	/	/
CC(C)C(=O)N1CCN(c2ccc(NC(=O)c3ccc([N+](=O)[O-])o3)cc2Cl)CC1	-61.3	67.3*	105.8	0.0	4.0	36.9
Nc1cc2sc(-c3ccc(C(=O)O)cc3)nc2cc1Cl	-7.8	57.0*	71.1	35.5	17.5*	50.7*
CCOC(=O)c1c(NC(=O)CSc2nnnn2-c2ccccc2)sc2c1CC(C)(C)NC2(C)C	/	9.1	/	/	5.1	/
CN(c1ccc(C(=O)Nc2ccc3c(c2)OCCO3)cc1)S(C)(=O)=O	-29.3	41.8	102.7	-3.0	2.2	36.2
CN(C)c1ccc(N=Nc2ccccc2C(=O)OCC(=O)N2CCCCCC2)cc1	7.5	54.8*	106.4	-3.3	-3.9	41.8
COc1cccc(N/C=C/C(=O)c2ccc(Br)cc2)c1	-72.8	45.4	76.1	33.8	-1.8	/
Nc1c(-c2cccs2)cnc2c(-c3ccc(F)cc3)cnn12	/	60.5*	/	/	10.0	/
CCCCCCCC1c2c(c(C)c(C)oc2=O)Oc2c(C)c(C)oc(=O)c21	/	-2.7	/	/	/	/
SMILES	STAT1 inh	C8 TRAIL sens	STAT3 act	STAT3 blocker	HSP90 refold inh	PPC-1+TRAIL kill
CS(=O)(=O)c1nc(-c2cccs2)cc(C(F)(F)F)n1	50.0*	/	89.5	12.6	4.7	-25.9
Cc1cc(N)n2ncc(-c3ccc(Cl)cc3)c2n1	-44.3	7.7	110.5	-7.1	-4.0	23.5
CCOCC(=O)Nc1ccccc1C(=O)OCC	1.5	-31.6	106.4	-3.1	-0.6	4.3
O=[N+]([O-])c1ccc(Nc2ccccc2)c2nonc12	/	-6.0	/	/	-0.5	/
CCOC(=O)c1cc2ccc3ccccc3c2s1	-54.2	18.7	202.8*	-118.4	-4.2	2.8
CC(=O)c1nn(-c2ccc(Cl)cc2)cc1C(=O)c1ccccc1	/	12.8	/	/	/	/
CCCn1c(Nc2nc3ccccc3n2C)nc2ccccc21	7.7	52.6*	97.9	4.4	4.3	7.2
Cc1ccc(CSc2nnc(-c3cccnc3)o2)cc1	0.3	54.1*	95.7	12.3	3.8	-8.3
C(=N\Nc1nncc2ccccc12)/c1ccccn1	/	81.3*	/	/	28.9*	/
COc1ccc(C[C@H](N)C(=O)N[C@H]2[C@@H](O)[C@H](n3cnc4c(N(C)C)ncnc43)O[C@@H]2CO)cc1	/	92.2*	/	/	/	/
O=C(NC1=NCCS1)NC12CC3CC(CC(C3)C1)C2	6.3	-0.9	106.0	-7.2	-3.9	3.9
CCOc1ccc(-c2nc(CSCC(=O)N3CCN(c4cccc(OC)c4)CC3)c(C)o2)cc1	9.8	22.5	80.0	31.7	24.0*	20.2
Cc1ccc(C(=O)NCC(=O)Nc2ccc3c(c2)CCC3)cc1	/	-8.1	/	/	/	/
CCCS(=O)(=O)c1ncc(Cl)c(C(=O)Nc2ccc(S(=O)(=O)Nc3ncccn3)cc2)n1	/	-1.8	/	/	-1.9	/
Cc1onc(-c2ccccc2)c1C(=O)O/N=C(\N)c1ccc([N+](=O)[O-])o1	/	-21.6	/	/	2.4	14.5
O=C(Nc1nnc(SCC(=O)N2CCOCC2)s1)c1ccccc1	-16.6	75.2*	97.0	3.5	2.2	71.1*
O=C1N=C(N2CCOCC2)S/C1=C1\C(=O)N(Cc2ccccc2)c2ccccc21	-2.8	-0.7	107.4	-2.2	-5.0	25.4
O=C(NCCCN1CCOCC1)c1cccc(S(=O)(=O)NCc2ccccc2)c1	/	7.0	/	/	/	/
NC(=S)Cc1nc2n(n1)Cc1ccccc1-2	-5.1	2.3	96.3	3.0	3.4	16.2
COc1cc(/C=C2\C(=O)N(c3ccc(NC(C)=O)cc3)N=C2c2ccccc2)ccc1O	-1.6	-3.2	111.4	-8.7	16.3*	-8.4
Cc1ccc(Oc2nsnc2N2CCOCC2)cc1	6.8	-1.7	94.5	10.4	1.5	14.4
O=C(NC1CCCC1)C1C(c2ccc(C(F)(F)F)cc2)=Nc2ccccc2N1C(=O)c1cccc2ccccc12 (stereo not given)	/	9.3	/	/	/	/
O=C1C=C(NCCc2cc(Br)c(O)c(Br)c2)C(=O)c2ncccc21	/	56.9*	/	/	/	/
CCN(CC)S(=O)(=O)c1ccc(NC(=O)CSc2ncnc3ccccc23)cc1	1.6	24.8	107.8	-4.9	4.2	-7.6
O=[N+]([O-])c1ccc(Sc2ccncn2)c([N+](=O)[O-])c1	/	53.0*	/	/	/	/
CCNC(=O)C1CCCN(C(=O)c2ccc(-c3ccccc3)cc2)CC1 (stereo not given)	/	-2.7	/	/	/	/
FC(F)(F)c1cc(CCN2CCNC[C@@H]2CC2CCCCC2)cc(C(F)(F)F)c1	/	67.5*	/	/	/	/
CN=c1scc(-c2ccccc2F)n1/N=C(\C)c1cccnc1	-33.8	62.7*	98.3	1.9	2.2	41.9
O=c1oc2ccccc2c(Nc2ccccc2O)c1[N+](=O)[O-]	-1.5	0.7	92.2	12.4	7.1	9.1
